UBC13 inh – UBC13 polyubiquitin chain formation inhibitors, primary screen, biochemical, TR-FRET, uHTS; Ubiquitin-conjugating enzyme E2 N (Homo sapiens), P61088; actives 0.47% (n = 330,000); inhibition, % at 20 µM; in the data active = inhibition above about 45%, passing the limit was not always enough
Target sequence (P61088 whole entry, looked up): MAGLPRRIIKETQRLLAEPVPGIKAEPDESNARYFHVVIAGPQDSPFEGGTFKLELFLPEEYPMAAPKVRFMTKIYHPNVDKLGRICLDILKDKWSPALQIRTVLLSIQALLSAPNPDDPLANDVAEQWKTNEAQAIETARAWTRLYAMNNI
RAD52 inh – RAD52 DNA annealing inhibitors, primary screen, biochemical, FRET, single point, set 2. AID 651710, 2012. inhibition, % at 18.7 µM. actives 0.46% (n = 360,000). recombinant RAD52 DNA annealing, FRET fluorescence;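 active = every replicate showing at least 50% inhibition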
Target sequence (P43351 whole entry, looked up): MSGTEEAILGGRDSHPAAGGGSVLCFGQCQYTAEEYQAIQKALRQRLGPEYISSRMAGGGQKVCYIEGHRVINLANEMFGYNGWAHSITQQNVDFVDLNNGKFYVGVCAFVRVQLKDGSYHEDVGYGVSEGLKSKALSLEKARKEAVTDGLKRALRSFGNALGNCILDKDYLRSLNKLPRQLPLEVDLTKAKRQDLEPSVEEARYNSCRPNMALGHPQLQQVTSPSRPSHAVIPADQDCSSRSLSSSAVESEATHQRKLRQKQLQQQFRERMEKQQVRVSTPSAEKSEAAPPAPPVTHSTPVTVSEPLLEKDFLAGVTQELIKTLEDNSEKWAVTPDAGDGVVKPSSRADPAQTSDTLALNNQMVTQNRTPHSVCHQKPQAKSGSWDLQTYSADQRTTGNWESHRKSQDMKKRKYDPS
FID counter – compounds displacing fluorescent DNA intercalator, primary screen, artefact control for HCV NS3 helicase inhibitor project, biochemical, FID fluorescence | DNA fluorescent intercalator displacement | actives 0.17% (n = 290,000) | inhibition, % at 7.9 µM; in the data active = inhibition above about 37%;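 also: higher means more ethidium bromide displaced from hairpin DNA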
Apaf1 inhib – inhibitors of human Apaf-1 apoptosome, primary screen, biochemical, DEVD-Rh110 fluorescence, uHTS; inhibition, % at 20 µM; actives 0.71% (n = 330,000); Apoptotic protease-activating factor 1 (Homo sapiens), O14727; reconstituted apoptosome caspase-3 activity; AID 489030, 2010; active = inhibition of at least 40% at 20 µM
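System: Apoptosome proteins | Medium: Hepes pH 7.5 with detergent and BSA | Also added: Cytochrome c trigger plus (Z-DEVD)2-Rh110 caspase-3 substrate | Incubation: 30 min compound preincubation, 50 min activation, room temperature | Detection: Rhodamine 110 fluorescence at Ex 480/Em 540 nm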
RAD54 inh – inhibitors of human RAD54 branch migration, primary screen, biochemical, fluorescence, single point | RAD54 Holliday junction branch migration, FAM/BHQ fluorescence | inhibition, % at 10.4 µM | actives 0.14% (n = 360,000) | AID 602329, 2012;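 active = mean normalized replicate activity at least 40 and at least half of replicates scoring 40 or more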;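 also: inhibitors cause a drop in the FAM fluorescence signal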
Neddylation inh – inhibitors of cullin neddylation, primary screen, biochemical, TR-FRET, uHTS, NAE and Ubc12. calls only at 25 µM. NEDD8-conjugating enzyme Ubc12 (Homo sapiens) + NEDD8-activating enzyme E1 regulatory …. AID 651699, 2012. actives 0.58% (n = 360,000); in the data active = inhibition above about 36%
Neddyl conf – blockade of NEDD8 conjugation to cullin – biochemical, TR-FRET, single concentration, confirmation | shares compounds with Neddylation inh | TR-FRET cullin neddylation biochemical assay | calls only at 25 µM | actives 13% (n = 1,800) | AID 652217, 2013; in the data active = inhibition above about 40%;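 also: neddylation substrate is the cullin 1 ring ligase complex with SKP2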
Of the large screens only hits and unclear results are named; the others gave an inactive call (follow-up assays come after a bar, where shown). In the library only some 1.6% were active in any assay of this set; here they are far more common.

CCC(=O)Nc1cccc(-c2cn3ccccc3n2)c1	Neddylation inh active (no result: RAD52 inh, RAD54 inh) | Neddyl conf inactive
CSc1ccc(/C=N/NC(=O)c2sccc2C)cc1	Neddylation inh active | Neddyl conf inactive
COCC(=O)N(C)C[C@@H]1Oc2ncc(C#CC3(O)CCCC3)cc2C(=O)N([C@H](C)CO)C[C@H]1C	none (no result: UBC13 inh, FID counter, Apaf1 inhib, Neddylation inh)
CCCCN(C)C(=O)CCC(=O)Nc1ccc2nc(N3CCN(C)CC3)cc(C)c2c1	Neddylation inh active | Neddyl conf inactive
CN1c2ccccc2C(O)=C(C(=S)Nc2ccc(F)c(Cl)c2)S1(=O)=O	Neddylation inh active (no result: RAD52 inh) | Neddyl conf inactive
C[C@H](CO)N1C[C@H](C)[C@H](CN(C)S(=O)(=O)c2cccs2)OCCCC[C@H](C)Oc2ccc(NS(=O)(=O)c3cn(C)cn3)cc2C1=O	RAD52 inh 109 (no result: UBC13 inh, FID counter, Apaf1 inhib, Neddylation inh)
O=C(c1ccc2nc(-c3ccccc3)c(-c3ccccc3)nc2c1)N1CCCCC1	none (no result: RAD54 inh)
CC(=O)N(C)C[C@H]1Oc2ncc(-c3ccc(C)cc3)cc2C(=O)N([C@@H](C)CO)C[C@H]1C	none (no result: UBC13 inh, FID counter, Apaf1 inhib, Neddylation inh)
NC(=O)N/N=C/c1cn(-c2ccccc2)nc1-c1cccs1	none (no result: RAD54 inh)
c1ccc2c(c1)ccc1nnc(-c3ccc4c(c3)OCO4)n12	Neddylation inh active (not shown: RAD52 inh)
COCCn1c(=N)c(C(=O)NCCc2ccccc2)cc2c(=O)n3cccc(C)c3nc21	none (not shown: RAD52 inh, RAD54 inh, Neddylation inh)
OC[C@@H]1CN(Cc2ccc(Cl)cc2)C[C@H](n2cnc3c(Nc4ccccc4)ncnc32)O1	Neddylation inh active (not shown: UBC13 inh, FID counter, Apaf1 inhib)
CCOc1cccc(-c2cc(N3CCN(CCO)CC3)n3nccc3n2)c1	none (not shown: UBC13 inh, FID counter, Apaf1 inhib, Neddylation inh)
COc1ccc(S(=O)(=O)N(C)C[C@@H]2Oc3c(NC(=O)NC4CCCCC4)cccc3C(=O)N([C@@H](C)CO)C[C@@H]2C)cc1	none (no result: UBC13 inh, FID counter, Apaf1 inhib, Neddylation inh)
COc1ccc2c3c([nH]c2c1)[C@H](CO)N(C(=O)Nc1ccc(F)cc1)CC31CCN(S(=O)(=O)c2cccc(C)c2)CC1	none (no result: UBC13 inh, FID counter, Apaf1 inhib, RAD54 inh, Neddylation inh)
CN(C)CC(=O)Nc1ccc2c(c1)[C@@H]1C[C@@H](CC(=O)NCc3ccccc3F)O[C@@H](CO)[C@@H]1O2	none (no result: UBC13 inh, RAD52 inh, FID counter, Apaf1 inhib, Neddylation inh)
COCCN1C=C(C(=O)OC)C(c2ccc3c(c2)OCO3)C(C(=O)OC)=C1	Neddylation inh active (no result: RAD52 inh) | Neddyl conf active
C[C@H](CO)N1C[C@H](C)[C@H](CN(C)C(=O)c2ccncc2)OCCCC[C@H](C)Oc2ccc(NC(=O)c3ccccc3)cc2C1=O	none (no result: UBC13 inh, FID counter, Apaf1 inhib, Neddylation inh)
CCOC(=O)N1CCC(Nc2cc(C)nc3c(-c4ccccc4OC)c(C)nn23)CC1	Neddylation inh active | Neddyl conf inactive
COc1cccc(-n2c(N)c(C(=O)Nc3c(C)n(C)n(-c4ccccc4)c3=O)c3nc4ccccc4nc32)c1	Neddylation inh active | Neddyl conf inactive
COc1cc(/C=C/C(=O)NC(C)CCc2ccccc2)cc(OC)c1OC (stereo not drawn)	Neddylation inh active (no result: RAD52 inh, RAD54 inh) | Neddyl conf inactive
COc1cccc(NC(=O)N2[C@@H]3CNC[C@H]2C3c2ccc(-c3cccnc3)cc2)c1 (stereo partly drawn)	none (no result: UBC13 inh, FID counter, Apaf1 inhib, RAD54 inh, Neddylation inh)
Cc1noc(C)c1NC(=O)Nc1ccc2c(c1)CC(=O)N([C@@H](C)CO)C[C@@H](C)[C@H](CN(C)CC1CC1)O2	none (no result: UBC13 inh, FID counter, Apaf1 inhib, Neddylation inh)
O=C(c1ccc(S(=O)(=O)N2CCCCCC2)cc1)N1CCC(CN2C(=O)c3cccc4cccc(c34)C2=O)CC1	UBC13 inh 46 (not shown: RAD52 inh, Neddylation inh)
CO[C@@H]1CN(C)C(=O)c2cc(NC(=O)c3ccccc3F)ccc2OC[C@@H](C)N(CC2CC2)C[C@@H]1C	none (no result: UBC13 inh, FID counter, Apaf1 inhib, Neddylation inh)
Cn1nc2c3cc(F)ccc3n(Cc3ccc(F)cc3)cc-2c1=O	none (no result: RAD54 inh)
Cc1ccc(-n2nc(C)c3c2OC(N)=C(C#N)C3c2ccco2)cc1 (stereo not drawn)	none (no result: RAD52 inh)
COc1cc2sc(-c3ccc(S(C)(=O)=O)cc3)c(C#CCO)c2cc1OC	Neddylation inh active (no result: FID counter) | Neddyl conf active
CC1(C)CC(=O)C2=C(C1)OC(N)=C(C#N)C2c1cc2c(cc1[N+](=O)[O-])OCO2 (stereo not drawn)	Neddylation inh active (no result: UBC13 inh, Apaf1 inhib, RAD54 inh) | Neddyl conf inactive
O=C(Nc1cccc(-c2cn3ccccc3n2)c1)c1cccc(Cl)c1	Neddylation inh active (not shown: RAD52 inh, RAD54 inh)
COc1cc(C2CC(=O)Oc3c(C(CCN4CCCC(C)C4)c4ccc(N(C)C)cc4)c(OC)cc(OC)c32)cc(OC)c1OC (stereo not drawn)	none (no result: FID counter)
CCc1c(C)c(C#N)c2nc3ccccc3n2c1NCCOC	Neddylation inh active
COc1cc(/C=C/C(=O)OC(C)C(=O)NC2CCCCC2C)cc(Cl)c1OC (stereo not drawn)	Neddylation inh active (no result: FID counter) | Neddyl conf inactive
CCCc1c(C)c(C#N)c2nc3ccccc3n2c1NCCCN1CCOCC1	Neddylation inh active (no result: RAD52 inh) | Neddyl conf inactive
O=C(N/N=C/c1ccc(N2CCOCC2)s1)c1ccc(NS(=O)(=O)c2cccs2)cc1	Neddylation inh active | Neddyl conf active
COC(=O)c1c(NC(=O)c2ccc(C(=O)c3ccccc3)cc2)sc2c1CC(C)(C)NC2(C)C	none (no result: UBC13 inh, FID counter, Apaf1 inhib)
Cc1cc(=O)oc2cc(OC(C)C(=O)N3CCOCC3)c(Cl)cc12 (stereo not drawn)	Neddylation inh active (no result: UBC13 inh, FID counter, Apaf1 inhib) | Neddyl conf inactive
O=C(N[C@@H]1CC[C@H](CCNS(=O)(=O)c2ccc(F)cc2)O[C@@H]1CO)C1CCOCC1	none (no result: UBC13 inh, FID counter, Apaf1 inhib, Neddylation inh)
O=C(Nc1ccc2c(c1)OCO2)c1cc(-c2ccc(O)cc2)on1	Neddylation inh active | Neddyl conf active
COc1cccc(/C=N/Nc2ncc(C)c(=O)[nH]2)c1OC	Neddylation inh active | Neddyl conf inactive
CO[C@H]1CN(C)C(=O)c2ccc(NS(C)(=O)=O)cc2OC[C@H](C)N(Cc2ccccc2)C[C@H]1C	none (no result: UBC13 inh, FID counter, Apaf1 inhib, Neddylation inh)
Cc1[nH]c2ccccc2c1/C=N/NC(=O)c1cc(-c2cccs2)[nH]n1	Neddylation inh active (no result: RAD54 inh) | Neddyl conf inactive
Cc1ccc2cc3cc(C(=O)NCCN4CCOCC4)oc3nc2c1	Neddylation inh active (no result: RAD52 inh) | Neddyl conf active
O=S(=O)(c1ccc(N2CCC(c3ccc(Cl)cc3)=N2)cc1)N(CCO)CCO	none
CCC(CO)Oc1cc(NCc2ccc(OC)cc2)c2ncn(C(C)C)c2c1 (stereo not drawn)	none (no result: FID counter)
Cc1noc(C)c1S(=O)(=O)Nc1ccc2c(c1)C(=O)N([C@H](C)CO)C[C@@H](C)[C@@H](CN(C)S(=O)(=O)c1ccc(F)cc1)OCCCC[C@H](C)O2	RAD52 inh 60 (no result: UBC13 inh, FID counter, Apaf1 inhib, Neddylation inh)
O=[N+]([O-])c1ccccc1/C=C/C=N/n1c(-c2cc(-c3ccccc3)n[nH]2)n[nH]c1=S	Neddylation inh active (no result: RAD54 inh) | Neddyl conf inactive
